Test results as given in the EternaBench riboswitch data.

System: MS2 coat protein
Test: apparent Kd, MS2 coat protein; higher = weaker binding; RNA-MaP array; FMN 200 µM where present
Outline: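 Binding was read on Illumina sequencing-chip clusters where stalled E. coli RNA polymerase had transcribed each design. A titration of SNAP-549-labelled MS2 coat protein began at 0.7 or 1.5 nM and doubled to 3 µM, once without ligand and once with constant ligand, in 100 mM Tris-HCl pH 7.5, 80 mM KCl, 4 mM MgCl2, BSA, DTT, yeast tRNA and Tween-20. The apparent Kd is the median of filtered per-cluster binding-curve fits, based on green signal normalised to red-channel RNA signal and control-cluster median Fmax.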

[1] = designed as: OFF switch for flavin mononucleotide, no ligand
[2] = ligand present: flavin mononucleotide, designed as: OFF switch for flavin mononucleotide
[3] = designed as: ON switch for flavin mononucleotide, no ligand
[4] = ligand present: flavin mononucleotide, designed as: ON switch for flavin mononucleotide

Row | Sequence | apparent Kd [1] | apparent Kd [2] | apparent Kd [3] | apparent Kd [4]
1 | GGAUCGAGUGUGAGGAUAUACCUAUGGAUACAUAGGUAGAAGGCACAUGAGGAUCACCCAUGUGUUCCCGGUCC | 43.4 nM | 368 nM |  | 
2 | UUUUUACAUGAGGAUCACCCAUGUGAGGAUAUGGAUUCGCUGGCCGUAGCCAGUGGAUCCAGAAGGCGCAUGAU | 82.7 nM | 280 nM |  | 
3 | UGCAUCAAUGAAGGAUAUCUAUGUCCAACAUGAGGAUCACCCAUGUUGAGGAUUACCUAUGUGUAGGAGAAGGUCAAUAUAACU |  |  | 6.67 nM | 6.12 nM
4 | AUGGUACAUGAGGAUCACCCAUGUUAGGAUAUCGCGUGUUCUAAAACUAAGAGAUACACGAGAAGGGACGACAU | 90.2 nM | 67.7 nM |  | 
5 | UCAUACAUGACAUGACAUGACAUGAGGAUCACCCAUGUUUACAAGGAUAUGUACAUGAAACAUGUACAGAAGGUGUAUUGGACU | 42.4 nM | 150 nM |  | 
6 | GUAGCAUACCAAGGAUAUUUAGGGCUUUGAUAGACAUGAGGAUCACCCAUGUGGCGUUAGUCAAGGGAGAAGGUGGUAUGCUAC |  |  | 22.6 nM | 14.5 nM
7 | GUCCCGAGGGAGAAGGGCUAGAAGGUCCAGCUUAUGUGUGUUGCAACAUGAGGAUCACCCAUGUAGCAGGAUAUCCCUUGUACA | 18.1 nM | 39.6 nM |  | 
8 | AUCAUGUGAGGAUAUGUGAUCAACCUUCUGUAUAGAUGAUUACAGAAGGCACAUGAGGAUCACCCAUGUAGAUC | 70.9 nM | 79 nM |  | 
9 | CCAUCAGCGGGCGUAUCGGUUGGACAUGAGGAUCACCCAUGUAGAAGGACAGGAGUAUUUCGGCUGUAGGAUAUACAUUUGGUG | 22.5 nM | 52.7 nM |  | 
10 | GUGCGGUAGGAGAAGGACGGAGGCUUCUUUACAUACAUGAGGAUCACCCAUGUAGGAUAUCCUACCUCACGCGGCCUCCUUCUG | 5.4 nM | 5.5 nM |  | 
11 | ACAUAAAUUCGAGGAUAUCGGUGAAAUAAUUUACGAGAAGGCGAUAAUAGUUAUAGACUUAUAGACAUGAGGAUCACCCAUGUA |  |  | 30.3 nM | 27.6 nM
12 | CUGGGAUCAGUAGGAUAUGCCGGACAUGAGGAUCACCCAUGUAAGGCGUGCUUCCCUCACGUGCGGCAGAAGGGCUGCGUCACU | 43.4 nM | 40 nM |  | 
13 | GUCAGCUCUUGAGGAUAUACAACACUGCUUCGGCAGUGUAUUAAGAUCACAUGAGGAUCACCCAUGUAGAAGGCACGAGCUGAU | 13.2 nM | 170 nM |  | 
14 | GUGGUCAGACAUGAGGAUCACCCAUGUGGAAUAAAUAAGGAACAGGAUAUCUAAUAUAGGAUAUAAGAGAAGGGUUGGUUGGUG |  |  | 81.7 nM | 93.6 nM
15 | UCAUUUACCACAGGAUAUAUUCAUAUACAGUUGUUUGGCUCUUACAUGUUAGUAGAAGGGUGCAACAUGAGGAUCACCCAUGUA |  |  | 298 nM | 163 nM
16 | AAAAAAAAUGUGUAGGAUAUCAGUAAAAAUACAUGAGGAUCACCCAUGUUCAAAAAAAAAAAAACUGAGAAGGACACGGAUGGUCC |  |  | 120 nM | 55.9 nM
17 | GUAGCAUACCGAGGAUAUUCAUAUCGGAAACGAACAUGAGGAUCACCCAUGUGGCGAAAGCCUUGGGAGAAGGCGGAAUGCUAC |  |  | 589 nM | 24.5 nM
18 | GUCGGAAACGACAAAAGUACCGGAGCAGAAGGCAUGUCAUAAGACAUGAGGAUCACCCAUGUGCAUGAGGAUAUGCUCCGGUAC |  |  | 5.45 nM | 4.68 nM
19 | ACAGAAGCACCCGGAACCGGACAAUGAGAAGGCCACGCACAUGAGGAUCACCCAUGUAAAGCUAUGGAGGAUAUCAUGAUGGAU |  |  | 40.3 nM | 5.64 nM
20 | GUCUUGUCAGGAUAUCUUACAUAACAAUCGUAGUUACAAUUGGAGAAGGGACAUGAGGAUCACCCAUGUUAGCG | 32.9 nM | 36 nM |  | 
